Calls of active or inactive are those of the source. The rule behind the calls is not given here.
Assays:
[1] = Binding affinity to 5'-end biotinylated ADAM10 A10-RNA QGRS (unknown origin) by surface plasmon resonance assay method
Summary of the method: (§1)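 SPR with 5′-biotinylated A10-RNA-Wt or A10-RNA-Mut immobilized on a neutravidin chip in running buffer (50 mM Tris-HCl pH 7.5, 100 mM KCl). Ligand serial dilutions in running buffer injected at 20 μL/min for association, then dissociation. Chip regenerated with 50 mM NaOH between runs.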

HeLa = test: Binding affinity to ADAM10 A10-RNA QGRS (unknown origin) transfected in human HeLa cells assessed as increase in ADAM10 translation efficiency at 2 uM after 24 hrs by Renilla/firefly dual luciferase reporter assay; assay type: cell-based
Summary of the method: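 HeLa cells transfected with 0.8 μg A10-Wt, A10-Mut or A10-Del plasmid (G-quadruplex motif upstream of Renilla in psiCHECK-2). Screening: 24 h at a single 2 μM concentration. Follow-up: plasmid for 12 h, then 0, 0.5, 1 or 2.5 μM for 24 h. Renilla normalized to firefly, relative to untreated control; mean ± SD of three independent measurements.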

[2] = Toxicity against APP expressing HEK cells assessed as reduction in cell viability after 48 hrs by MTT assay; assay type: cell-based, HEK293; conditions: human
[3] = Toxicity against human HeLa cells assessed as reduction in cell viability after 24 hrs by MTT assay; assay type: cell-based
[4] = Binding affinity to 5'-end biotinylated ADAM10 A10-mutant RNA QGRS (unknown origin) by surface plasmon resonance assay method; summary of the method: as §1

SMILES | Kd [1] [µM] | Activity [4] | Activity (HeLa) [%] | IC50 at 48 h [2] [µM] | IC50 at 24 h [3] [µM]
CN1CCN(c2cc(/C=C/c3cc4ccccc4[nH]3)[n+](C)c3ccccc23)CC1 | 1.8 | inactive | 116 | 18.6 | > 50
CCn1c2ccccc2c2cc(/C=C/c3cc(N4CCN(C)CC4)c4ccccc4n3)ccc21 | > 50 | inactive |  |  | 
CCn1c2ccccc2c2cc(/C=C/c3cc(N4CCN(CCN(C)C)CC4)c4ccccc4[n+]3C)ccc21 | > 50 | inactive |  |  | 
C[n+]1c(/C=C/c2ccc(O)cc2)ccc2ccccc21 | 15.9 | inactive |  |  | 
CN1CCN(c2cc(/C=C/c3ccc(N4CCOCC4)cc3)nc3ccccc23)CC1 | 47.6 | inactive |  |  | 
COc1cc(/C=C/c2ccc3ccccc3[n+]2C)cc(OC)c1OC | 9.3 | inactive |  |  | 
CCn1c2ccccc2c2cc(/C=C/c3cc(N4CCN(CCO)CC4)c4ccccc4[n+]3C)ccc21 | 32.1 | inactive |  |  | 
CN1CCN(c2cc(/C=C/c3cc([N+](=O)[O-])ccc3O)[n+](C)c3ccccc23)CC1 | 16.3 | inactive | 98.7 | 21.5 | > 50
CN1CCN(c2cc(/C=C/c3ccccc3)[n+](C)c3ccccc23)CC1 | 33.3 | inactive | 91.5 | 36.3 | > 50
C[n+]1c(/C=C/c2ccccc2)ccc2ccccc21 | > 50 | inactive | 101 | > 50 | > 50
C[n+]1c(/C=C/c2ccc(N3CCOCC3)cc2)ccc2ccccc21 | 15.8 | inactive | 92 | 23.3 | 43.4
CCn1c2ccccc2c2cc(/C=C/c3ccc4ccccc4n3)ccc21 | > 50 | inactive |  |  | 
C[n+]1c(/C=C/c2cc3ccccc3[nH]2)ccc2ccccc21 | 3.4 | inactive | 119 | 12.4 | > 50
COc1cc(/C=C/c2ccc3ccccc3[n+]2C)ccc1N1CCOCC1 | 28.2 | inactive | 102 | 49.1 | 32.8
CCn1c2ccccc2c2cc(/C=C/c3cc(N4CCCCC4)c4ccccc4n3)ccc21 | > 50 | inactive |  |  | 
CCn1c2ccccc2c2cc(/C=C/c3cc(N4CCN(CCCN(C)C)CC4)c4ccccc4[n+]3C)ccc21 | 45 | inactive |  |  | 
C[n+]1c(/C=C/c2cc([N+](=O)[O-])ccc2O)cc(N2CCOCC2)c2ccccc21 | > 50 | inactive |  |  | 17.3
C[n+]1c(/C=C/c2cc([N+](=O)[O-])ccc2O)ccc2ccccc21 | 46.3 | inactive |  |  | 
CN1CCN(c2cc(/C=C/c3ccc(N4CCOCC4)cc3)[n+](C)c3ccccc23)CC1 | 2.6 | inactive | 137 | 29.3 | > 50
COc1cc(/C=C/c2ccc3ccccc3[n+]2C)ccc1F | 18 | inactive |  |  | 

Second part, led by results:

Kd [1] [µM] | Activity [4] | SMILES | Activity (HeLa) [%] | IC50 at 48 h [2] [µM] | IC50 at 24 h [3] [µM]
11.7 | inactive | COc1cc(/C=C/c2cc(N3CCN(C)CC3)c3ccccc3[n+]2C)ccc1F |  |  | 
33 | inactive | COc1cc(/C=C/c2cc(N3CCN(C)CC3)c3ccccc3[n+]2C)ccc1N1CCOCC1 |  |  | 
20.5 | inactive | COc1cc(/C=C/c2ccc3ccccc3[n+]2C)cc(OC)c1O |  |  | 
> 50 | inactive | C[n+]1c(/C=C/c2cc([N+](=O)[O-])ccc2O)cc(N2CCCCC2)c2ccccc21 |  |  | 
16.5 | inactive | COc1cc(/C=C/c2cc(N3CCN(C)CC3)c3ccccc3[n+]2C)cc(OC)c1O | 108 | 25.8 | > 50
> 50 | inactive | CCn1c2ccccc2c2cc(/C=C/c3cc(N4CCCCC4)c4ccccc4[n+]3C)ccc21 |  |  | 
27.1 | inactive | COc1cc(/C=C/c2cc(N3CCOCC3)c3ccccc3[n+]2C)cc(OC)c1O |  |  | 
25 | inactive | COc1cc(/C=C/c2cc(N3CCCCC3)c3ccccc3[n+]2C)cc(OC)c1O |  |  | 
8.4 | inactive | CN1CCN(c2cc(/C=C/c3ccc(O)cc3)[n+](C)c3ccccc23)CC1 |  |  | 
10.9 | inactive | COc1cc(/C=C/c2cc(N3CCN(C)CC3)c3ccccc3[n+]2C)cc(OC)c1OC |  |  | 

From ChEMBL document CHEMBL3425405, “Discovery of Small Molecules for Up-Regulating the Translation of Antiamyloidogenic Secretase, a Disintegrin and Metalloproteinase 10 (ADAM10), by Binding to the G-Quadruplex-Forming Sequence in the 5' Untranslated Region (UTR) of Its mRNA” (J Med Chem, 2015)
